Test results taken from publication PMC7982424 (Acta Pharmaceutica Sinica. B, 2020).
Entries after “also recorded” stand apart in the source; their conditions may differ. Where a SMILES comes first, the peptide text is derived from it. The star is where a group is joined. Bz = O=C(c1ccccc1)*; NHPh = c1ccc(N*)cc1

Legend:
[1] = Cytotoxicity assay; type: cell-based; conditions: human, TZM-GFP cells
Procedure, shortened: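 TZM-GFP cells were plated at 1 × 10^4 cells per well and exposed continuously to increasing concentrations of test compound for 72 h. Viable cells were counted by XTT. CC50 came from a log(inhibitor) vs normalized response, variable-slope fit for each independent assay, then averaged. Runs were in duplicate across at least two independent experiments; mean ± SD.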

[2] = system: HIV-1NL4-3; assay: Anti-HIV-1 assay in TZM-GFP cells; type: cell-based; conditions: for inhibition at 2 µM: Human immunodeficiency virus 1, read-out: Inhibition at 2 μmol/L; for inhibition at 20 µM: Human immunodeficiency virus 1, read-out: Inhibition at 20 μmol/L; for Inhibition at 2 μmol/L: 2 μmol/L compound
Procedure, shortened: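 TZM-GFP cells seeded at 1 × 10^4 per well; after 24 h, medium replaced with test compound at 20 μmol/L, with actives retested at 2 μmol/L. HIV-1NL4-3 (HEK 293FT-transfection stock, MT2-propagated, PEG-concentrated) added at MOI 1 24 h later. After 48 h, GFP-positive cells counted by imaging; inhibition relative to DMSO controls. Duplicates, at least two independent experiments.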

[3] = Microsomal stability assay, human liver microsomes; type: in vitro ADME; conditions: for half-life at 1 μmol/L: human, pH 7.4
[4] = Microsomal stability assay, mouse liver microsomes; type: in vitro ADME; conditions: for half-life at 1 μmol/L: mouse, pH 7.4

SMILES | CC50 at 72 h [1] [µM] | inhibition at 2 µM [2] [%] | inhibition at 20 µM [2] [%] | also measured
Cc1cn(CC(=O)N[C@@H](Cc2ccccc2)C(=O)N(C)c2cccc(F)c2)c(=O)[nH]c1=O [Compound 13, (S)-N-(3-Fluorophenyl)-N-methyl-2-(2-(5-methyl-2,4-dioxo-3,4-dihydropyrimidin-1(2H)-yl)acetamido)-3-phenylpropanamide] | > 50 | 0 | 74 | –
Cc1cn(CC(=O)N[C@@H](Cc2ccccc2)C(=O)N(C)c2ccc(Cl)cc2)c(=O)[nH]c1=O [Compound 10, (S)-N-(4-Chlorophenyl)-N-methyl-2-(2-(5-methyl-2,4-dioxo-3,4-dihydropyrimidin-1(2H)-yl)acetamido)-3-phenylpropanamide] | > 50 | – | – | half-life at 1 μmol/L [3]: 12 min; Inhibition at 2 μmol/L ([2]; HIV-1 in TZM-GFP cells): exhibited inhibition; half-life at 1 μmol/L [4]: 4.6 min
Cc1cn(CC(=O)N[C@@H](Cc2ccccc2)C(=O)N(C)c2ccccc2)c(=O)[nH]c1=O [Compound 8, (S)-N-Methyl-2-(2-(5-methyl-2,4-dioxo-3,4-dihydropyrimidin-1(2H)-yl)acetamido)-N,3-diphenylpropanamide] | > 50 | 35 | 95 | Inhibition at 2 μmol/L ([2]; HIV-1 in TZM-GFP cells): exhibited inhibition
Cc1ccc(N(C)C(=O)[C@H](Cc2ccccc2)NC(=O)CC2NC(=O)NC2=O)cc1 (stereo partly drawn) [Compound 3, (2S)-2-(2-(2,5-Dioxoimidazolidin-4-yl)acetamido)-N-methyl-3-phenyl-N-(p-tolyl)propanamide] | > 50 | 2 | 62 | –
CN(C(=O)[C@H](Cc1ccccc1)NC(=O)c1c[nH]c(=O)[nH]c1=O)c1ccccc1 [Compound 17, (S)-N-(1-(Methyl(phenyl)amino)-1-oxo-3-phenylpropan-2-yl)-2,4-dioxo-1,2,3,4-tetrahydropyrimidine-5-carboxamide] | > 50 | – | – | antiviral activity against HIV-1 (in words) ([2]; HIV-1 in TZM-GFP cells): lack of antiviral activity; also recorded: completely inactive
CN(C(=O)[C@H](Cc1ccccc1)NC(=O)CNC(=O)c1ccccc1)c1cccc(C(F)(F)F)c1 [Compound 25, (S)-N-(2-((1-(Methyl(3-(trifluoromethyl)phenyl)amino)-1-oxo-3-phenylpropan-2-yl)amino)-2-oxoethyl)benzamide] | > 50 | 19 | 89 | –
CN(C(=O)[C@H](Cc1ccccc1)NC(=O)CNC(=O)c1ccccc1)c1cccc(Cl)c1 [Compound 21, (S)-N-(2-((1-((3-Chlorophenyl)(methyl)amino)-1-oxo-3-phenylpropan-2-yl)amino)-2-oxoethyl)benzamide] | > 50 | 40 | 95 | –
CN(C(=O)[C@H](Cc1ccccc1)NC(=O)CNC(=O)c1ccccc1)c1cccc(F)c1 [Compound 23, (S)-N-(2-((1-((3-Fluorophenyl)(methyl)amino)-1-oxo-3-phenylpropan-2-yl)amino)-2-oxoethyl)benzamide] | > 50 | 3 | 94 | half-life at 1 μmol/L [3]: 12 min; half-life at 1 μmol/L [4]: 3.6 min
CN(C(=O)[C@H](Cc1ccccc1)NC(=O)CNC(=O)c1ccccc1)c1ccc(F)cc1 [Compound 22, (S)-N-(2-((1-((4-Fluorophenyl)(methyl)amino)-1-oxo-3-phenylpropan-2-yl)amino)-2-oxoethyl)benzamide] | > 50 | 12 | 97 | –
Cc1ccc(N(C)C(=O)[C@H](Cc2ccccc2)NC(=O)Cn2cc(C)c(=O)[nH]c2=O)cc1 [Compound 9, (S)-N-Methyl-2-(2-(5-methyl-2,4-dioxo-3,4-dihydropyrimidin-1(2H)-yl)acetamido)-3-phenyl-N-(p-tolyl)propanamide] | > 50 | 7 | 85 | –
CN(C(=O)[C@H](Cc1ccccc1)NC(=O)CC1NC(=O)NC1=O)c1ccc(Cl)cc1 (stereo partly drawn) [Compound 4, (2S)-N-(4-Chlorophenyl)-2-(2-(2,5-dioxoimidazolidin-4-yl)acetamido)-N-methyl-3-phenylpropanamide] | > 50 | 17 | 96 | Inhibition at 2 μmol/L ([2]; HIV-1 in TZM-GFP cells): inhibited HIV-1 weakly; Inhibition at 20 μmol/L ([2]; 20 μmol/L compound, HIV-1 in TZM-GFP cells): almost completely
CN(C(=O)[C@H](Cc1ccccc1)NC(=O)CC1NC(=O)NC1=O)c1ccc(F)cc1 (stereo partly drawn) [Compound 6, (2S)-2-(2-(2,5-Dioxoimidazolidin-4-yl)acetamido)-N-(4-fluorophenyl)-N-methyl-3-phenylpropanamide] | > 50 | – | – | –
Cc1cn(CC(=O)N[C@@H](Cc2ccccc2)C(=O)N(C)c2ccc(F)cc2)c(=O)[nH]c1=O [Compound 12, (S)-N-(4-Fluorophenyl)-N-methyl-2-(2-(5-methyl-2,4-dioxo-3,4-dihydropyrimidin-1(2H)-yl)acetamido)-3-phenylpropanamide] | > 50 | 6 | 94 | –
CN(C(=O)[C@H](Cc1ccccc1)NC(=O)CC1NC(=O)NC1=O)c1cccc(Cl)c1 (stereo partly drawn) [Compound 5, (2S)-N-(3-Chlorophenyl)-2-(2-(2,5-dioxoimidazolidin-4-yl)acetamido)-N-methyl-3-phenylpropanamide] | > 50 | – | – | –
Cc1cn(CC(=O)N[C@@H](C(=O)N(C)c2ccccc2)c2ccccc2)c(=O)[nH]c1=O [Compound 16, (R)-N-Methyl-2-(2-(5-methyl-2,4-dioxo-3,4-dihydropyrimidin-1(2H)-yl)acetamido)-N,2-diphenylacetamide] | > 50 | – | – | antiviral activity against HIV-1 (in words) ([2]; HIV-1 in TZM-GFP cells): did not inhibit HIV-1
CN(C(=O)[C@H](Cc1ccccc1)NC(=O)CC1NC(=O)NC1=O)c1ccccc1 (stereo partly drawn) [Compound 2, (2S)-2-(2-(2,5-Dioxoimidazolidin-4-yl)acetamido)-N-methyl-N,3-diphenylpropanamide] | > 50 | – | – | antiviral activity against HIV-1 (in words) ([2]; HIV-1 in TZM-GFP cells): completely inactive
CN(C(=O)[C@H](Cc1ccccc1)NC(=O)CC1NC(=O)NC1=O)c1cccc(F)c1 (stereo partly drawn) [Compound 7, (2S)-2-(2-(2,5-Dioxoimidazolidin-4-yl)acetamido)-N-(3-fluorophenyl)-N-methyl-3-phenylpropanamide] | > 50 | – | – | –
CN(C(=O)[C@H](Cc1ccccc1)NC(=O)CNC(=O)c1ccccc1)c1ccc(Cl)cc1 [Compound 20, (S)-N-(2-((1-((4-Chlorophenyl)(methyl)amino)-1-oxo-3-phenylpropan-2-yl)amino)-2-oxoethyl)benzamide] | > 50 | – | – | half-life at 1 μmol/L [3]: 36 min; fold increase of half-life over PF74 in HLMs ([3]; relative to PF74): 51 fold; half-life at 1 μmol/L [4]: 13 min; fold increase of half-life over PF74 in MLMs ([4]; relative to PF74): 22 fold
O=C(CNC(=O)c1ccccc1)N[C@@H](Cc1ccccc1)C(=O)N1CCC[C@H]1C(=O)Nc1ccccc1 [Compound 27, (S)-1-(Benzoylglycyl-L-phenylalanyl)-N-phenylpyrrolidine-2-carboxamide] (Bz-Gly-Phe-Pro-NHPh) | > 50 | – | – | –
CCN(C(=O)[C@H](Cc1ccccc1)NC(=O)CNC(=O)c1ccccc1)c1ccccc1 [Compound 26, (S)-N-(2-((1-(Ethyl(phenyl)amino)-1-oxo-3-phenylpropan-2-yl)amino)-2-oxoethyl)benzamide] | > 50 | – | – | half-life at 1 μmol/L [3]: 14 min; half-life at 1 μmol/L [4]: 2.4 min
Cc1cn(CC(=O)N[C@@H](Cc2ccccc2)C(=O)N(C)c2cccc(Cl)c2)c(=O)[nH]c1=O [Compound 11, (S)-N-(3-Chlorophenyl)-N-methyl-2-(2-(5-methyl-2,4-dioxo-3,4-dihydropyrimidin-1(2H)-yl)acetamido)-3-phenylpropanamide] | > 50 | 37 | 95 | Inhibition at 2 μmol/L ([2]; HIV-1 in TZM-GFP cells): exhibited inhibition
CN(C(=O)[C@H](Cc1ccccc1)NC(=O)CNC(=O)c1ccccc1)c1cccc(Br)c1 [Compound 24, (S)-N-(2-((1-((3-Bromophenyl)(methyl)amino)-1-oxo-3-phenylpropan-2-yl)amino)-2-oxoethyl)benzamide] | > 50 | 38 | 97 | –
Cc1cn(CC(=O)N[C@@H](Cc2ccccc2)C(=O)N(C)c2cccc(C(F)(F)F)c2)c(=O)[nH]c1=O [Compound 15, (S)-N-Methyl-2-(2-(5-methyl-2,4-dioxo-3,4-dihydropyrimidin-1(2H)-yl)acetamido)-3-phenyl-N-(3-(trifluoromethyl)phenyl)propanamide] | > 50 | 28 | 95 | Inhibition at 2 μmol/L ([2]; HIV-1 in TZM-GFP cells): exhibited inhibition
Cc1ccc(N(C)C(=O)[C@H](Cc2ccccc2)NC(=O)CNC(=O)c2ccccc2)cc1 [Compound 19, (S)-N-(2-((1-(Methyl(p-tolyl)amino)-1-oxo-3-phenylpropan-2-yl)amino)-2-oxoethyl)benzamide] | > 50 | – | – | half-life at 1 μmol/L [3]: 22 min; half-life at 1 μmol/L [4]: 5 min
Cc1cn(CC(=O)N[C@@H](Cc2ccccc2)C(=O)N(C)c2cccc(Br)c2)c(=O)[nH]c1=O [Compound 14, (S)-N-(3-Bromophenyl)-N-methyl-2-(2-(5-methyl-2,4-dioxo-3,4-dihydropyrimidin-1(2H)-yl)acetamido)-3-phenylpropanamide] | > 50 | 22 | 100 | Inhibition at 2 μmol/L ([2]; HIV-1 in TZM-GFP cells): exhibited inhibition
